Test results as given in ChEMBL document CHEMBL3045066, “Synthesis, structure-activity relationships (SAR) and in silico studies of coumarin derivatives with antifungal activity” (2013).
In brackets after ≈: the same amount, converted by molar mass.

How the values were obtained:
Type in all cases: functional
Aspergillus fumigatus [1] = experiment: Antifungal activity against Aspergillus fumigatus ATCC 46913 after 72 hr by broth microdilution method; conditions: ATCC 46913, 72 h
Summary of the method: (§1)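 Molds were grown 7 days on SDA at 25–28 °C, and conidia were harvested in sterile 0.85% NaCl. Conidia were counted by hemocytometer and adjusted to about 5 × 10^6 conidia/mL. Microdilution used Sabouraud broth in 96-well plates with compound at 2048 to 8 μg/mL and about 2.5 × 10^5 conidia/mL per well. Plates were incubated at 25–28 °C for 72 h, with readings confirmed at 7 days. Amphotericin B was the reference.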

Aspergillus fumigatus [2] = experiment: Antifungal activity against Aspergillus fumigatus IPP 210 after 72 hr by broth microdilution method; conditions: IPP 210, 72 h; summary of the method: as §1
Aspergillus fumigatus [3] = experiment: Antifungal activity against Aspergillus fumigatus ATCC 16913 after 72 hr by broth microdilution method; conditions: for MIC: Aspergillus fumigatus, ATCC 16913, 72 h; summary of the method: as §1
Aspergillus flavus [4] = experiment: Antifungal activity against Aspergillus flavus LM 210 after 72 hr by broth microdilution method; conditions: LM 210, 72 h; summary of the method: as §1
Aspergillus flavus [5] = experiment: Antifungal activity against Aspergillus flavus ATCC 16013 after 72 hr by broth microdilution method; conditions: ATCC 16013, 72 h; summary of the method: as §1
Aspergillus flavus [6] = experiment: Antifungal activity against Aspergillus flavus LM 247 after 72 hr by broth microdilution method; conditions: LM 247, 72 h; summary of the method: as §1
Aspergillus fumigatus [7] = experiment: Antifungal activity against Aspergillus fumigatus ATCC 40640 after 72 hr by broth microdilution method; conditions: ATCC 40640, 72 h; summary of the method: as §1
Aspergillus flavus [8] = experiment: Antifungal activity against Aspergillus flavus LM 26 after 72 hr by broth microdilution method; conditions: LM 26, 72 h; summary of the method: as §1

SMILES | MIC (Aspergillus fumigatus [1]) [µg/mL] | MIC (Aspergillus fumigatus [2]) [µg/mL] | MIC (Aspergillus fumigatus [3]) [µg/mL] | MIC (Aspergillus flavus [4]) [µg/mL] | MIC (Aspergillus flavus [5]) [µg/mL] | MIC (Aspergillus flavus [6]) [µg/mL] | MIC (Aspergillus fumigatus [7]) [µg/mL] | MIC (Aspergillus flavus [8]) [µg/mL] | log(1/MIC) (Aspergillus fumigatus [3])
O=c1ccc2ccc(O)cc2o1 [UMBELLIFERONE] | ≥ 2050 | ≥ 2050 | ≥ 2050 | ≥ 2050 | ≥ 2050 | ≥ 2050 | ≥ 2050 | ≥ 2050 | 1.89
COc1cc2ccc(=O)oc2cc1O [SCOPOLETIN] | ≥ 2050 | ≥ 2050 | ≥ 2050 | ≥ 2050 | ≥ 2050 | ≥ 2050 | ≥ 2050 | ≥ 2050 | 1.97
CC(C)=CCC/C(C)=C/COc1ccc2oc(=O)ccc2c1 | ≥ 2050 | ≥ 2050 | ≥ 2050 | ≥ 2050 | ≥ 2050 | ≥ 2050 | ≥ 2050 | ≥ 2050 | 2.16
O=c1ccc2cc(O)c(O)cc2o1 [ESCULETIN] | ≥ 2050 | ≥ 2050 | ≥ 2050 | ≥ 2050 | ≥ 2050 | ≥ 2050 | ≥ 2050 | ≥ 2050 | 1.93
C=CCOc1ccc2oc(=O)ccc2c1 | ≥ 2050 | ≥ 2050 | ≥ 2050 | ≥ 2050 | ≥ 2050 | ≥ 2050 | ≥ 2050 | ≥ 2050 | 1.99
O=c1cc(O)c2ccccc2o1 [4-HYDROXYCOUMARINS] | ≥ 2050 | ≥ 2050 | ≥ 2050 | ≥ 2050 | ≥ 2050 | ≥ 2050 | ≥ 2050 | ≥ 2050 | 1.89
O=c1ccc2cc(O)ccc2o1 [6-HYDROXYCOUMARIN] | ≥ 2050 | ≥ 2050 | ≥ 2050 | ≥ 2050 | ≥ 2050 | ≥ 2050 | ≥ 2050 | ≥ 2050 | 1.89
CC(C)=CCC/C(C)=C/COc1ccc2ccc(=O)oc2c1 [AURAPTENE] | ≥ 2050 | ≥ 2050 | ≥ 2050 | ≥ 2050 | ≥ 2050 | ≥ 2050 | ≥ 2050 | ≥ 2050 | 2.16
COc1cc2ccc(=O)oc2c(O)c1O [FRAXETIN] | ≥ 2050 | ≥ 2050 | ≥ 2050 | ≥ 2050 | ≥ 2050 | ≥ 2050 | ≥ 2050 | ≥ 2050 | 2
O=c1oc2ccccc2c(O)c1Cc1c(O)c2ccccc2oc1=O [DICUMAROL] | ≥ 2050 | ≥ 2050 | ≥ 2050 | ≥ 2050 | ≥ 2050 | ≥ 2050 | ≥ 2050 | ≥ 2050 | 2.21
CC(C)=CCOc1ccc2oc(=O)ccc2c1 | ≥ 2050 | ≥ 2050 | ≥ 2050 | ≥ 2050 | ≥ 2050 | ≥ 2050 | ≥ 2050 | ≥ 2050 | 2.05
CC(=O)Oc1ccc2ccc(=O)oc2c1 [7-ACETOXYCOUMARIN] | 64 (≈ 0.313 mM) | 64 (≈ 0.313 mM) | 64 (≈ 0.313 mM) | 64 (≈ 0.313 mM) | 64 (≈ 0.313 mM) | 128 (≈ 0.627 mM) | 64 (≈ 0.313 mM) | 64 (≈ 0.313 mM) | 3.5

The remaining molecules from weak to strong by MIC (Aspergillus fumigatus [1]), led by results:

MIC (Aspergillus fumigatus [1]) [µg/mL] | MIC (Aspergillus fumigatus [2]) [µg/mL] | MIC (Aspergillus fumigatus [3]) [µg/mL] | MIC (Aspergillus flavus [4]) [µg/mL] | MIC (Aspergillus flavus [5]) [µg/mL] | MIC (Aspergillus flavus [6]) [µg/mL] | MIC (Aspergillus fumigatus [7]) [µg/mL] | MIC (Aspergillus flavus [8]) [µg/mL] | log(1/MIC) (Aspergillus fumigatus [3]) | SMILES
1020 (≈ 5.39 mM) | 1020 (≈ 5.39 mM) | 1020 (≈ 5.39 mM) | 1020 (≈ 5.39 mM) | 1020 (≈ 5.39 mM) | ≥ 2050 | 1020 (≈ 5.39 mM) | 1020 (≈ 5.39 mM) | 2.26 | O=C(O)c1cc2ccccc2oc1=O [COUMARIN-3-CARBOXYLIC ACID]
1020 (≈ 7.01 mM) | 1020 (≈ 7.01 mM) | 1020 (≈ 7.01 mM) | 1020 (≈ 7.01 mM) | 1020 (≈ 7.01 mM) | 1020 (≈ 7.01 mM) | 1020 (≈ 7.01 mM) | 1020 (≈ 7.01 mM) | 2.15 | O=c1ccc2ccccc2o1 [COUMARIN]
1020 (≈ 4.94 mM) | 1020 (≈ 4.94 mM) | 1020 (≈ 4.94 mM) | 1020 (≈ 4.94 mM) | 1020 (≈ 4.94 mM) | 1020 (≈ 4.94 mM) | 1020 (≈ 4.94 mM) | 1020 (≈ 4.94 mM) | 2.3 | O=c1oc2ccccc2c(O)c1[N+](=O)[O-]
512 (≈ 2.03 mM) | 512 (≈ 2.03 mM) | 512 (≈ 2.03 mM) | 512 (≈ 2.03 mM) | 512 (≈ 2.03 mM) | 512 (≈ 2.03 mM) | 512 (≈ 2.03 mM) | 512 (≈ 2.03 mM) | 2.69 | O=c1ccc2c([N+](=O)[O-])c(O)c([N+](=O)[O-])cc2o1
256 (≈ 1.25 mM) | 256 (≈ 1.25 mM) | 256 (≈ 1.25 mM) | 256 (≈ 1.25 mM) | 256 (≈ 1.25 mM) | 256 (≈ 1.25 mM) | 256 (≈ 1.25 mM) | 256 (≈ 1.25 mM) | 2.89 | CC(=O)Oc1ccc2oc(=O)ccc2c1
128 (≈ 0.556 mM) | 128 (≈ 0.556 mM) | 128 (≈ 0.556 mM) | 1020 (≈ 4.45 mM) | 1020 (≈ 4.45 mM) | 1020 (≈ 4.45 mM) | 128 (≈ 0.556 mM) | 1020 (≈ 4.45 mM) | 3.25 | CC(C)=CCOc1ccc2ccc(=O)oc2c1 [7-PRENYLOXYCOUMARIN]
64 (≈ 0.395 mM) | 64 (≈ 0.395 mM) | 64 (≈ 0.395 mM) | 128 (≈ 0.789 mM) | 128 (≈ 0.789 mM) | 128 (≈ 0.789 mM) | 64 (≈ 0.395 mM) | 128 (≈ 0.789 mM) | 3.4 | O=c1oc2ccccc2cc1O [3-HYDROXYCOUMARIN]
64 (≈ 0.317 mM) | 64 (≈ 0.317 mM) | 64 (≈ 0.317 mM) | 64 (≈ 0.317 mM) | 64 (≈ 0.317 mM) | 256 (≈ 1.27 mM) | 64 (≈ 0.317 mM) | 64 (≈ 0.317 mM) | 3.49 | C=CCOc1ccc2ccc(=O)oc2c1 [7-ALLYLOXYCOUMARIN]
32 (≈ 0.158 mM) | 64 (≈ 0.317 mM) | 32 (≈ 0.158 mM) | 32 (≈ 0.158 mM) | 32 (≈ 0.158 mM) | 1020 (≈ 5.06 mM) | 32 (≈ 0.158 mM) | 64 (≈ 0.317 mM) | 3.8 | C=CCOc1cc(=O)oc2ccccc12
16 (≈ 0.0772 mM) | 16 (≈ 0.0772 mM) | 16 (≈ 0.0772 mM) | 16 (≈ 0.0772 mM) | 16 (≈ 0.0772 mM) | 16 (≈ 0.0772 mM) | 16 (≈ 0.0772 mM) | 16 (≈ 0.0772 mM) | 4.11 | O=c1ccc2cc([N+](=O)[O-])c(O)cc2o1
2 (≈ 0.00216 mM) | 2 (≈ 0.00216 mM) | 2 (≈ 0.00216 mM) | 2 (≈ 0.00216 mM) | 2 (≈ 0.00216 mM) | 8 (≈ 0.00866 mM) | 2 (≈ 0.00216 mM) | 512 (≈ 0.554 mM) |  | C[C@@H]1[C@H](O)[C@@H](C)/C=C/C=C/C=C/C=C/C=C/C=C/C=C/[C@H](O[C@@H]2O[C@H](C)[C@@H](O)[C@H](N)[C@@H]2O)C[C@@H]2O[C@](O)(C[C@@H](O)C[C@@H](O)[C@H](O)CC[C@@H](O)C[C@@H](O)CC(=O)O[C@H]1C)C[C@H](O)[C@H]2C(=O)O [AMPHOTERICIN B]
